Test results published in ChEMBL document CHEMBL4396869, “Design and Synthesis of Selective Phosphodiesterase 4D (PDE4D) Allosteric Inhibitors for the Treatment of Fragile X Syndrome and Other Brain Disorders” (J Med Chem, 2019).
Calls of active or inactive are those of the source. No cut-off for these calls is given here.

How the values were obtained:
Homo sapiens [1] = species: Homo sapiens; test: Selectivity ratio of IC50 for recombinant human wild-type His6-tagged PDE4D7 UCR1 domain (S129 residues) expressed in baculovirus infected Sf9 insect cells to IC50 for recombinant human His6-tagged PDE4D7 UCR1 S129D mutant expressed in baculovirus infected Sf9 insect cells
[2] = biological target: 3',5'-cyclic-AMP phosphodiesterase 4B (Homo sapiens, UniProt Q07343, S133D); test: (§1) Inhibition of recombinant human His6-tagged PDE4B1 UCR1 S133D mutant expressed in baculovirus infected Sf9 insect cells using cAMP as substrate preincubated for 5 to 10 mins followed by substrate addition and measured for 10 mins by yeast myokinase/pyruvate kinase/lactate dehydrogenase-coupled fluorescence assay
[3] = as §1, with “human wild-type” for “human”, “PDE4D7” for “PDE4B1”, “domain (S129 residues)” for “S133D mutant”
Homo sapiens [4] = species: Homo sapiens; test: Selectivity ratio of IC50 for recombinant human His6-tagged PDE4B1 UCR1 S133D mutant expressed in baculovirus infected Sf9 insect cells to IC50 for recombinant human His6-tagged PDE4D7 UCR1 S129D mutant expressed in baculovirus infected Sf9 insect cells
[5] = as §1, with “PDE4D7” for “PDE4B1”, “S129D” for “S133D”
[6] = Stability in mouse liver microsomes assessed as parent compound remaining at 1 uM measured after 30 mins by LC-MS/MS analysis; format: ADME, Microsome; settings: read-out: Stability
How it was run: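 Liver microsome stability run by a contract lab using standard protocols. Parent compound remaining measured after 30 min incubation.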

[7] = Protein binding in human plasma; format: ADME, cell-free
[8] = as §1, with “PDE4D7” for “PDE4B1”, “S129D” for “S133D”, “assay relative to control” for “assay”
[9] = Aqueous kinetic solubility of the compound in pH 7.4 PBS buffer at 100 uM measured after 1 hr; format: physicochemical; settings: pH 7.4, 1 h
Cytochrome P450 3A4 = Cytochrome P450 3A4 (Homo sapiens, UniProt P08684); test: Inhibition of CYP3A4 (unknown origin) by fluorescence-based assay; format: ADME
How it was run: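 CYP inhibition run with a fluorescent substrate by a contract laboratory under standard protocols; IC50 reported.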

[10] = Protein binding in rat plasma; format: ADME, cell-free; settings: read-out: PPB
[11] = Protein binding in dog plasma; format: ADME, cell-free, Canis lupus familiaris; settings: read-out: PPB
[12] = Protein binding in mouse plasma; format: ADME, cell-free; settings: read-out: PPB
Mus musculus = test: Memory enhancement effect in ICR mouse assessed as improvement in novel object discrimination at 3 to 30 mg/kg, po administered via gavage measured for 5 mins by open field test; format: functional, organism-based
How it was run: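 Male ICR mice (25–30 g), dosed by oral gavage in 5% DMSO, 5% Solutol in PBS. Three phases in an open field box: 10 min habituation on day 1, 5 min training with identical objects on day 2, 5 min test with familiar and novel objects on day 3 (24 h delay). Exploration times recorded; discrimination index d2 = (b − a)/(a + b).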

Chain of 3',5'-cyclic-AMP phosphodiesterase 4B (Q07343 whole entry S133D): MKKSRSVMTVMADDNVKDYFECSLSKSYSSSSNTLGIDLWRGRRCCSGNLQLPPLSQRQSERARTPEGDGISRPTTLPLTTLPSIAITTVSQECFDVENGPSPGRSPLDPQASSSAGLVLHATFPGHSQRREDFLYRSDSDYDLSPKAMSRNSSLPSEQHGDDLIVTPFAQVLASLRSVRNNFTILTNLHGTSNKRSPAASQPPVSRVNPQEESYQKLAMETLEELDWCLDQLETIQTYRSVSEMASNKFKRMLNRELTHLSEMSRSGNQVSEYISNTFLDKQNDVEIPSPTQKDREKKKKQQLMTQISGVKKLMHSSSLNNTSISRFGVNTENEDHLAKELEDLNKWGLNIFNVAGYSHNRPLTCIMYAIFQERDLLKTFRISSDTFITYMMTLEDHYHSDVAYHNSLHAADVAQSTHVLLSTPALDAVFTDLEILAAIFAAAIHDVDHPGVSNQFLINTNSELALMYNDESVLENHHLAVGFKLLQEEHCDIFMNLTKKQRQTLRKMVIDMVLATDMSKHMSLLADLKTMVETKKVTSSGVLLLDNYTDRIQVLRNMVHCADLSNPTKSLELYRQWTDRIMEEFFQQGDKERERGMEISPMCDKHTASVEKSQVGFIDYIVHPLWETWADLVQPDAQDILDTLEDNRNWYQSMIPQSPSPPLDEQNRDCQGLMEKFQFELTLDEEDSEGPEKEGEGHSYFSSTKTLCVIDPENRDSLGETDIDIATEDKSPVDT
Chain of Cytochrome P450 3A4 (P08684 whole entry): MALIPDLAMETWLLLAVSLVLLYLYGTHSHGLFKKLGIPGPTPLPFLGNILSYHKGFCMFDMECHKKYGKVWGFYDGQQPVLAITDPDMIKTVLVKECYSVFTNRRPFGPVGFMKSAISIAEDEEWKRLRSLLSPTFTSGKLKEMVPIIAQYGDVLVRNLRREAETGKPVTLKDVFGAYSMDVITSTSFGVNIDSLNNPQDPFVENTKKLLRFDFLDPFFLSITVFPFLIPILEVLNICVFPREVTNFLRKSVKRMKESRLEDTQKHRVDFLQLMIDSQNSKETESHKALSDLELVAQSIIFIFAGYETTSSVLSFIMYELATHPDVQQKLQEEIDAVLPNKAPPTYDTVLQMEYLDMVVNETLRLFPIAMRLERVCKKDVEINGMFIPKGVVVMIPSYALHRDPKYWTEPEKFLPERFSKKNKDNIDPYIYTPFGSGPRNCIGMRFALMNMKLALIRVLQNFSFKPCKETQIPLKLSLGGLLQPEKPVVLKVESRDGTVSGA

Compound `CCc1nc(Nc2ccc(C(=O)O)cc2)nc(-c2cccc(Cl)c2)n1` has a Ratio IC50 (Homo sapiens [1]) of 2, an IC50 [2] of 241 nM and an IC50 [3] of 482 nM. For the same compound, the Ratio IC50 (Homo sapiens [4]) was 1 and the IC50 [5] was 213 nM.
Work on `CCc1cc(Oc2ccc(CCO)cc2)nc(-c2cccc(Cl)c2)n1` yielded an IC50 [2] of 58 nM, an IC50 [3] of 251 nM and an IC50 [5] of 1.8 nM.
In the case of `OCCc1cccc(Nc2cc(-c3cccc(Cl)c3)nc3c2CCC3)c1`, the IC50 [2] is reported as 1420 nM, the IC50 [3] is reported as 6320 nM and the IC50 [5] is reported as 226 nM.
With `CCc1cc(Cc2ccc(CC(=O)NCCO)cc2)nc(-c2cccc(Cl)c2)n1` the remaining at 0.5 h, 1 µM [6] was 36%, the PPB [7] was 99.6 to 99.8% and the Imax [8] was 88%. The Kinetic_solubility [9] was 29 µM, the IC50 (Cytochrome P450 3A4) was 3100 nM and the IC50 [2] was 128 nM. For the same compound, the IC50 [3] was 885 nM, the IC50 [5] was 0.8 nM and the fraction unbound [10] was 0.002 to 0.004. For the same compound, the fraction unbound [11] was 0.002 to 0.004, the fraction unbound [12] was 0.002 to 0.004 and the Activity (Mus musculus) was “Active”.
`CNC(=O)Cc1ccc(Nc2cc(-c3cccc(Cl)c3)nc3c2CCC3)cc1` showed an IC50 [2] of 98 nM, an IC50 [3] of 1990 nM and an IC50 [5] of 133 nM.
For `CCc1cc(Nc2ccc(CC(N)=O)cc2)nc(-c2cccc(Cl)c2)n1`, the Ratio IC50 (Homo sapiens [1]) was 56, the IC50 [2] was 43 nM and the IC50 [3] was 146 nM. For the same compound, the Ratio IC50 (Homo sapiens [4]) was 17 and the IC50 [5] was 2.6 nM.
Work on `NC(=O)Cc1ccc(Cc2cc(-c3cccc(Cl)c3)nc3c2CCC3)cc1` yielded an IC50 [2] of 137 nM, an IC50 [3] of 810 nM and an IC50 [5] of 8.6 nM.
Work on `CCc1nc(Nc2ccc(CO)cc2)nc(-c2cccc(Cl)c2)n1` yielded an IC50 [2] of 105 nM, an IC50 [3] of 351 nM and an IC50 [5] of 12 nM.
With `CCc1nc(Nc2ccc(C(N)=O)cc2)nc(-c2cccc(Cl)c2)n1` the Ratio IC50 (Homo sapiens [1]) was 11, the IC50 [2] was 44 nM and the IC50 [3] was 252 nM. It also gave a Ratio IC50 (Homo sapiens [4]) of 2 and an IC50 [5] of 22 nM.
`CN(C)C(=O)Cc1ccc(Nc2cc(-c3cccc(Cl)c3)nc3c2CCC3)cc1` showed an IC50 [2] of 356 nM, an IC50 [3] of 914 nM and an IC50 [5] of 51 nM.
Compound `CCc1cc(Nc2ccc(CCO)cc2)nc(-c2cccc(Cl)c2)n1` has an IC50 [2] of 57 nM, an IC50 [3] of 149 nM and an IC50 [5] of 1.1 nM.
`CCc1nc(Nc2ccc(CCO)cc2)nc(-c2cccc(Cl)c2)n1` showed a Ratio IC50 (Homo sapiens [1]) of 204, an IC50 [2] of 24 nM and an IC50 [3] of 102 nM. For the same compound, the Ratio IC50 (Homo sapiens [4]) was 48 and the IC50 [5] was 0.5 nM.
Work on `CCc1nc(Nc2ccc(CC(=O)O)cc2)nc(-c2cccc(Cl)c2)n1` yielded a Ratio IC50 (Homo sapiens [1]) of 6, an IC50 [2] of 781 nM and an IC50 [3] of 4040 nM. For the same compound, the Ratio IC50 (Homo sapiens [4]) was 1 and the IC50 [5] was 681 nM.
